Test [1] deals with Histone-lysine N-methyltransferase, H3 lysine-79 specific (Homo sapiens, UniProt Q8TEK3). Kind of test: Binding affinity to recombinant human N-terminal GST-tagged DOT1L (1 to 420 residues) expressed in Escherichia coli BL21 (DE3) assessed as increase in melting temperature incubated for 1 min by 1,8-ANS probe based thermal shift assay.
The target of test [2] is T1, Histone H3 methyltransferase DOT1 variant d (Mus musculus) (UniProt Q679P4).
T1 sequence (whole entry): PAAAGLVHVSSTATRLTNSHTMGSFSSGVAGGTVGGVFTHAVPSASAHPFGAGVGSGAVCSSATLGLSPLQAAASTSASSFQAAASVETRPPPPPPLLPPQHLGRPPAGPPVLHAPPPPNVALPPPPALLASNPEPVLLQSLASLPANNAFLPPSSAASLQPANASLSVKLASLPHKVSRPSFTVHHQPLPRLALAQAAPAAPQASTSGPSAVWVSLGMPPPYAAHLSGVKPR
Kind of test: Inhibition of DOT1L in mouse bone marrow cell transformed with MLL-AF9 cells assessed as reduction in H3K79 methylation at 30 uM measured after 9 days by Western blot analysis relative to control. Type of test: cell-based. The following applies: time 9.0 day.

The target in test [3] is T2, Protein arginine N-methyltransferase 7 (Homo sapiens, UniProt Q9NVM4).
T2 sequence (Q9NVM4 whole entry): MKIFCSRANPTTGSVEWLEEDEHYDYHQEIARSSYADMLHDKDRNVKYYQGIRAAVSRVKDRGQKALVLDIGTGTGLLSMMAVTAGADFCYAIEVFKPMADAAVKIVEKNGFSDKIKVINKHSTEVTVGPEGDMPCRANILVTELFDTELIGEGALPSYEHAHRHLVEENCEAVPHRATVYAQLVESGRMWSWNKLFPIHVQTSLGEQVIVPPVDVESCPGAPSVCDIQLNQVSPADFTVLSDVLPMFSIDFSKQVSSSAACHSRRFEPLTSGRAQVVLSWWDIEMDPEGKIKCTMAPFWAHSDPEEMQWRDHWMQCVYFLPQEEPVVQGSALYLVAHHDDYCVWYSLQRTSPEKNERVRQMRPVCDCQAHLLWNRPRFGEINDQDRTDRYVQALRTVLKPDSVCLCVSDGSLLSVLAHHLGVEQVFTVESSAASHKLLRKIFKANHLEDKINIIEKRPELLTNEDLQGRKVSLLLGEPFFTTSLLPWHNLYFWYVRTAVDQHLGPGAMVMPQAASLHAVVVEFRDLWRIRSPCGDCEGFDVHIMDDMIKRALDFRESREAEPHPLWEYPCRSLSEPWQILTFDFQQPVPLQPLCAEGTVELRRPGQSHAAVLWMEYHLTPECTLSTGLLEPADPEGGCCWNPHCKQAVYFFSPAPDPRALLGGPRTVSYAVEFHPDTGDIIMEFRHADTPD
Kind of test: Inhibition of recombinant human PRMT7 using GST-GAR as substrate by hotspot assay.

The target of test [4] is Protein arginine N-methyltransferase 8 (Homo sapiens, UniProt Q9NR22). Kind of test: Inhibition of recombinant human PRMT8 using histone H4 as substrate by hotspot assay.
The target of test [5] is Histone-lysine N-methyltransferase EZH2 (Homo sapiens, UniProt Q15910). Kind of test: Inhibition of recombinant human EZH2 using core histone as substrate by hotspot assay.
In test [6] the test system is Bone marrow cell. Kind of test: Induction of cell differentiation in mouse bone marrow cells transformed with MLL-AF9 assessed as change in morphology incubated for 6 days by Wright-Giemsa staining based inverted microscopy. Type of test: functional. As to conditions: dose 1-30 µM, time 6.0 day. The procedure, abridged: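 Cells taken on day 6 of the proliferation culture (MLL-AF9 murine line, IMDM + 15% FBS + IL-3, re-dosed at each split, 0.3% DMSO). Cytospun onto slides, Wright-Giemsa stained, and imaged under bright field on an inverted microscope to assess morphology.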

For test [7], the system named is Bone marrow cell. Kind of test: Antiproliferative activity against mouse bone marrow cell transformed with MLL-AF9 assessed as reduction in cell growth measured after 11 days by hemocytometry. The test is classed as functional, cell-based. As to conditions: 264 h.
For test [8], the target named is T1, Histone H3 methyltransferase DOT1 variant d (Mus musculus). Kind of test: Inhibition of DOT1L in mouse bone marrow cell transformed with MLL-AF9 cells assessed as reduction in H3K79 methylation measured after 9 days by Western blot analysis. The test is classed as cell-based. As to conditions: dose 1-30 µM, time 9.0 day. (A western blot detects proteins with antibodies after separation by electrophoresis.)

In test [9] the test system is Bone marrow cell. Kind of test: Antiproliferative activity against mouse bone marrow cell transformed with MLL-AF9 assessed as reduction in cell growth at 30 uM measured after 11 days by hemocytometry relative to control. Type of test: functional. As to conditions: 264 h, time 11 day.
Test [10] has as its target DNA (cytosine-5)-methyltransferase 1 (Homo sapiens, UniProt P26358). Kind of test: Inhibition of recombinant human DNMT1 using poly(dl-dC) as substrate by hotspot assay. As to conditions: read-out: IC50.
Test [11] has as its system Bone marrow cell. Kind of test: Antiproliferative activity against mouse bone marrow cell transformed with E2A-HLF assessed as reduction in cell growth at 1 to 30 uM measured after 15 days by hemocytometry. The test is classed as functional, cell-based. The following applies: dose 1-30 µM, time 15.0 day.

Calls of active or inactive are those of the source. No cut-off for these calls is given here.

Sequence of Histone-lysine N-methyltransferase, H3 lysine-79 specific (Q8TEK3 whole entry, looked up, the tested form may be a part): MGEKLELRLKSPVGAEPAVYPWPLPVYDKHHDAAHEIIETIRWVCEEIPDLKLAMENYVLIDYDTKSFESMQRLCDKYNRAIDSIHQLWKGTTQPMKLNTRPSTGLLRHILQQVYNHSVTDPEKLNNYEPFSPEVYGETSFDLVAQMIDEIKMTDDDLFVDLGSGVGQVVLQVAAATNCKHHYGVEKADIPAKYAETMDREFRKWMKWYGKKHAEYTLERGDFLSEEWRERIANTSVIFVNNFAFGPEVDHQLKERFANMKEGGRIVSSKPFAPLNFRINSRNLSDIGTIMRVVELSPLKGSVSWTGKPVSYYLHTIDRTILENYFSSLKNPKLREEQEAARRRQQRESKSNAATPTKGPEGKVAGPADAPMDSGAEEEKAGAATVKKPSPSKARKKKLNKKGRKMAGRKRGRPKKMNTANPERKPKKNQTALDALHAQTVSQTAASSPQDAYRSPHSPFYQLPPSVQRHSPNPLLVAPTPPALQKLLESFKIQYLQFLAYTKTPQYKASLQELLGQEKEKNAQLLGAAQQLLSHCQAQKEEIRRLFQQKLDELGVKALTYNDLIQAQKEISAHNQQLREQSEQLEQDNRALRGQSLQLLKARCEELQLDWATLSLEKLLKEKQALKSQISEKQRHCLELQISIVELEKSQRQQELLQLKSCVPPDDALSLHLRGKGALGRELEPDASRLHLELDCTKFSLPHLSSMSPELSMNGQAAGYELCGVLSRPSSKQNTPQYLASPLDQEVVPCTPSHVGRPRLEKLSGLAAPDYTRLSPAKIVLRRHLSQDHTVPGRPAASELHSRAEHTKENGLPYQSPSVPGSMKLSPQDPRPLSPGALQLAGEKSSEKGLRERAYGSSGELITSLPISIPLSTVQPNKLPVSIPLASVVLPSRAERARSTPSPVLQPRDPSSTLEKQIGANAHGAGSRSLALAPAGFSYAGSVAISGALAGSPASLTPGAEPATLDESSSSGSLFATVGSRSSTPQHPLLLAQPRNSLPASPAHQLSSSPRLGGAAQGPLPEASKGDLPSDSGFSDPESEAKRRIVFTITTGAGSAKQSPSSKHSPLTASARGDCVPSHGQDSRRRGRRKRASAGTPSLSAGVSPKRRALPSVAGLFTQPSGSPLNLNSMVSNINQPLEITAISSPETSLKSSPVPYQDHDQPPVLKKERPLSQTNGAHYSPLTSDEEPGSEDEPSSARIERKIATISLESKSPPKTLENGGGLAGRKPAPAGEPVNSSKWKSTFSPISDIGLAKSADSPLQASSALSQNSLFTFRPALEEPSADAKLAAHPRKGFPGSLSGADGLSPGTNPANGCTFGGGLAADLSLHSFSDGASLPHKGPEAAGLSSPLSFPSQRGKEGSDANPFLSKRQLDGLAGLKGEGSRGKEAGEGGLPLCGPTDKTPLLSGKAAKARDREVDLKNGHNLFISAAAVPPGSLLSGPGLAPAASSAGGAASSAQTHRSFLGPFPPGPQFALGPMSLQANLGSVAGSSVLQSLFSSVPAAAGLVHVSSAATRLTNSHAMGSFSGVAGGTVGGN
Sequence of Histone-lysine N-methyltransferase EZH2 (Q15910 whole entry): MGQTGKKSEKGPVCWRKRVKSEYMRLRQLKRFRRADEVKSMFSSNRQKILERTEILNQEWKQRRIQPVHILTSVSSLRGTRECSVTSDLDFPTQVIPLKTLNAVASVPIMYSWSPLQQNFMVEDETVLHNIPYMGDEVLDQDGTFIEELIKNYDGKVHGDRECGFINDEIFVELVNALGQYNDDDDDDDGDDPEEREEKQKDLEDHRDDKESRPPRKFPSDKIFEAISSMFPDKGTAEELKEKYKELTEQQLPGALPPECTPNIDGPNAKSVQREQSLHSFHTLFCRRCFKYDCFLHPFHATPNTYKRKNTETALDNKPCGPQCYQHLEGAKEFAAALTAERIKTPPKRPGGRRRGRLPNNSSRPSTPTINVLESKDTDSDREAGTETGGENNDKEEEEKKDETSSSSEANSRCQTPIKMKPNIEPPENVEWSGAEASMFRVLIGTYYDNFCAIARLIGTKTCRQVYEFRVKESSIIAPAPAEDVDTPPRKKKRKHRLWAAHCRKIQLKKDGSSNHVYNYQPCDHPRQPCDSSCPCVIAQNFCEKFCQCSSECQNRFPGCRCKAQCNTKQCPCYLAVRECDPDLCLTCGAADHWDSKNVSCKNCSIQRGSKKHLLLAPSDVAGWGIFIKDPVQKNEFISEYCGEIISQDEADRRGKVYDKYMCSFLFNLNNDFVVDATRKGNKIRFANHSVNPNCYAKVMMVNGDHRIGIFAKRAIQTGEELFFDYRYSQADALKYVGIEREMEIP
Sequence of Protein arginine N-methyltransferase 8 (Q9NR22 whole entry): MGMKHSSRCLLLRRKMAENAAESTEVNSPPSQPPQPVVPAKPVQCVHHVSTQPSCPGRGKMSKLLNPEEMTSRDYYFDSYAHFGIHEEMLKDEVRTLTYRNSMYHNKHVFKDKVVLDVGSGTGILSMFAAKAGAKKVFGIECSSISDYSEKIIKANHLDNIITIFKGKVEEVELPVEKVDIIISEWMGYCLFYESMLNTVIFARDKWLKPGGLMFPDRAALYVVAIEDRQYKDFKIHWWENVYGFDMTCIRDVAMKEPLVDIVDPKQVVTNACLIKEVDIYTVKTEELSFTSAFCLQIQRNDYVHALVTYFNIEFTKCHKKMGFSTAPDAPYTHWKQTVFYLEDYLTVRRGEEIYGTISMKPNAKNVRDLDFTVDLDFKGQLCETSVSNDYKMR
Sequence of DNA (cytosine-5)-methyltransferase 1 (P26358 whole entry): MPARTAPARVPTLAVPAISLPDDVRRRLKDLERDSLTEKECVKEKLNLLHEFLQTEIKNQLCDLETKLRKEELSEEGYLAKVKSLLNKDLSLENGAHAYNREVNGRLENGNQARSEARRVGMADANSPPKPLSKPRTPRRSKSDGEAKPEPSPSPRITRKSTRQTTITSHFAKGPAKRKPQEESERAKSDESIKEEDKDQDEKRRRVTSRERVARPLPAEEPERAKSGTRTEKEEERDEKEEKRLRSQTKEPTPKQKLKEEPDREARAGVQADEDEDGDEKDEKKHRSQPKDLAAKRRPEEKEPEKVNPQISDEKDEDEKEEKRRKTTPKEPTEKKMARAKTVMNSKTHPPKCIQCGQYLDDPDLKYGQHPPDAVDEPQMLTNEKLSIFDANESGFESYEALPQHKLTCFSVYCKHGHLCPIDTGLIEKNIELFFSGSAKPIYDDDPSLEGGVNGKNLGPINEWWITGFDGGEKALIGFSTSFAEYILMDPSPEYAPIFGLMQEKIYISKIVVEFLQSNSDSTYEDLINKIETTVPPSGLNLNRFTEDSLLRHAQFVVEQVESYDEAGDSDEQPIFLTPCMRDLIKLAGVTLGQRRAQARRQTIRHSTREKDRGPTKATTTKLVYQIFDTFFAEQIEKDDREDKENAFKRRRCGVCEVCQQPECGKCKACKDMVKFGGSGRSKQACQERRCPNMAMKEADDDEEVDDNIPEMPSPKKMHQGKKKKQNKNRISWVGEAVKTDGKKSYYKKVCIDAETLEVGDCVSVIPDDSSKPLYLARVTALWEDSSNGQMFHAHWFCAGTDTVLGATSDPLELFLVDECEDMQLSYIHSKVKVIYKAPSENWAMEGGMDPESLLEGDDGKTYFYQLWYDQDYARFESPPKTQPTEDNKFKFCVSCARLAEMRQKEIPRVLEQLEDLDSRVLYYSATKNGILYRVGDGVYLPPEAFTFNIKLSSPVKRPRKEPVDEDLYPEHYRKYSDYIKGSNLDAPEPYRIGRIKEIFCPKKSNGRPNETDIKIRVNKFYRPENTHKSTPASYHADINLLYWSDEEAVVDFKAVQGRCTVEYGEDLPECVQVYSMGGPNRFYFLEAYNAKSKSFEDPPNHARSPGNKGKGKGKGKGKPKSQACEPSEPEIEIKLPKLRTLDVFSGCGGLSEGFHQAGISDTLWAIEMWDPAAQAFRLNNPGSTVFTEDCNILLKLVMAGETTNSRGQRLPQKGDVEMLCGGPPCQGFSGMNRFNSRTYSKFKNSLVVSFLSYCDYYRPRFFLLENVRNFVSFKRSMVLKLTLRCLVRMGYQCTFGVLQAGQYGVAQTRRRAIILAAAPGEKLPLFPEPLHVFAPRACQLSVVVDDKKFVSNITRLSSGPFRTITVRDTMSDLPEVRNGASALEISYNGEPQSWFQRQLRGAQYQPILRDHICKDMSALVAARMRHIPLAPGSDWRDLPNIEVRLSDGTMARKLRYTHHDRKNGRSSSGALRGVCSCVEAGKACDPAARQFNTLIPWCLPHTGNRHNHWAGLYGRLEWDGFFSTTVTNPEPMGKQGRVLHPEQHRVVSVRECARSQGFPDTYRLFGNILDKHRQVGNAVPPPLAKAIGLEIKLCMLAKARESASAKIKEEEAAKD

Usually inhibition stands for the relative decrease from the control value, in per cent. A word on the IC50: it is the concentration that inhibits the measured activity by half. Consider `CC(C)(C)c1ccc(NC(=O)c2ncn(CC(=O)NCCn3ccc4c(N)ncnc43)n2)cc1`, for which the Activity result (in test [1]; with Bone marrow cell [6]) was “Dose-dependent effect” each time. Also, the results for the inhibition in [2] and in test [8] were 100% and “Dose-dependent effect”, respectively. The IC50 entry in test [3] was “Not Active”; in test [4] it was above 250 µM; in test [5], “Not Active”; in the test with Bone marrow cell [7] it was 1 µM; in test [10] it was 248 µM. In the test on Bone marrow cell [9], the inhibition at 30 µM is 100%. Also, the inhibition entry in the test with Bone marrow cell [11] is “inactive”.

The record behind these values is ChEMBL document CHEMBL4680176, “Identification of DOT1L inhibitors by structure-based virtual screening adapted from a nucleoside-focused library” (Eur J Med Chem, 2020).
